Article PMC8559613 (Journal of biomolecular screening, 2016)

Assays:
[1] = test system: KLE cells; type: cell-based
[2] = test system: KLE cells; assay: Cell cycle analysis; type: cell-based, human; conditions: 72 h; for % of cells in >4N / % of cells in G0/G1 / % of cells in G2/M / % of cells in S / % of cells in Sub-G1: mean ± SD; for cell cycle effects in CYP1B1-inhibited KLE cells / cell cycle effect in KLE cells compared to untreated cells: 10 and 100 μM
How it was run: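 KLE cells, day 7 post-seeding, exposed to 10 or 100 μM prodrug with or without 10 μM α-NF for 72 h; untreated cells received no prodrug. Cells harvested, fixed in 70% (v/v) ethanol at −20°C overnight, then stained with PI/RNase buffer for 30 min at room temperature. DNA content read by flow cytometry. Run in triplicate or quadruplicate.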

[3] = test system: KLE cells; assay: Annexin V-FITC/PI apoptosis assay in KLE cells; type: cell-based, human; conditions: for pro-apoptotic effect (early apoptotic cell population relative to untreated cells): 50 μM, without α-NF, 24, 48 and 72 h; for concentration dependence of pro-apoptotic effect: 10, 50 and 100 μM, without α-NF, 72 h
How it was run: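 KLE cells grown in DMEM/F-12 (1:1) with 10% FBS were seeded in 6-well plates and used on day 7 post-seeding. Prodrug was given without α-NF at 50 μM for 24, 48 or 72 h, or at 10, 50 or 100 μM for 72 h. Controls received no prodrug. Cells were double-stained with Annexin V-FITC/PI and run on flow cytometry. % early apoptotic cells was compared with untreated controls by one-way ANOVA with Dunnett post test. Triplicate or quadruplicate.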

[4] = Resazurin cytotoxicity assay in CYP1B1-transfected HEK293T cells; type: cell-based; conditions: human, HEK293T cells transfected with CYP1B1
[5] = Resazurin cytotoxicity assay in wild-type HEK293T cells; type: cell-based; conditions: human
How it was run: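 Untransfected HEK293T cells in DMEM with 10% FBS, seeded at 5,000 cells/well and held 24 h. Prodrug given at 0–100 μM with medium changed daily for 69 h. Resazurin (0.01% w/v) added for a further 3 h (72 h total). Fluorescence read at ex 565/em 595 nm. IC50 from variable-slope dose-response fit. Controls: 0.1% DMSO vehicle and 2% Triton X-100.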

[6] = Resazurin cytotoxicity assay in HepaRG cells; type: cell-based; conditions: human
How it was run: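 HepaRG cells grown 2 weeks in Growth medium, then 2 weeks in Differentiation medium, then seeded at 5,000 cells/well. Prodrug given at 0–100 μM with medium changed daily for 69 h. Resazurin (0.01% w/v) added for a further 3 h (72 h total). Fluorescence read at ex 565/em 595 nm. IC50 from variable-slope dose-response fit. Controls: 0.1% DMSO vehicle and 2% Triton X-100.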

[7] = after the 14th daily oral administration of 6 mg/kg, vervet monkeys; cited from earlier work
[8] = test system: CYP1B1; assay: EROD activity assay in KLE cells; type: cell-based; conditions: human, probe 7-ER (0.8 μM)
[9] = 100 μM prodrug, with 10 μM α-NF

## CON=C(N)c1ccc(-c2ccc(-c3ccc(C(N)=NOC)cc3)o2)cc1 [DB289, 2,5-bis[4-amidinophenyl]furan-bis-O-methylamidoxime]
[1]; 50 μM prodrug, KLE cells without α-NF, normalized to vehicle control
  viability of KLE cells: 21%
[2]; 10 μM prodrug, with 10 μM α-NF
  % of cells in >4N: 5.3 ± 1.0%
  % of cells in G0/G1: 39.5 ± 0.6%
  % of cells in G2/M: 39.3 ± 2.9%
  % of cells in S: 9.8 ± 1.4%
  % of cells in Sub-G1: 5.4 ± 0.0%
[2]; 10 μM prodrug, without α-NF
  % of cells in >4N: 1.7 ± 0.6%
  % of cells in G0/G1: 40.0 ± 1.7%
  % of cells in G2/M: 45.0 ± 5.2%
  % of cells in S: 5.3 ± 1.1 %
  % of cells in Sub-G1: 5.1 ± 1.4%
[2]; [9]
  % of cells in >4N: 3.6 ± 0.4%
  % of cells in G0/G1: 43.2 ± 3.4%
  % of cells in G2/M: 42.4 ± 2.6%
  % of cells in S: 6.1 ± 1.1%
  % of cells in Sub-G1: 4.7 ± 1.0%
[2]; 100 μM prodrug, without α-NF
  % of cells in >4N: 4.5 ± 1.3%
  % of cells in G0/G1: 43.2 ± 0.8 %
  % of cells in G2/M: 39.5 ± 0.2%
  % of cells in S: 8.3 ± 1.0 %
  % of cells in Sub-G1: 4.5 ± 0.7%
[2]; with 10 μM α-NF
  cell cycle effects in CYP1B1-inhibited KLE cells: absent
[2]; without α-NF
  cell cycle effect in KLE cells compared to untreated cells: concentration-dependent G0/G1 cell cycle arrest
[3]
  pro-apoptotic effect (early apoptotic cell population relative to untreated cells): significant increase in the early apoptotic cell population
  concentration dependence of pro-apoptotic effect: concentration-dependent pro-apoptotic effects

## CONC(=N)c1ccc(-c2ccc(-c3ccc(C(=N)NOC)cn3)o2)cc1 [DB844, N-methoxy-6-{5-[4-(N-methoxyamidino)phenyl]-furan-2-yl}-nicotinamidine]
[4]
  IC50 at 72 h: 38.8 ± 0.9 µM
[5]
  IC50 at 72 h: 37.9 ± 0.9 µM
[6]
  IC50 at 72 h: 76.3 ± 1.6 µM
[2]; 10 μM prodrug, with 10 μM α-NF
  % of cells in >4N: 4.9 ± 0.9%
  % of cells in G0/G1: 41.1 ± 1.5%
  % of cells in G2/M: 40.7 ± 2.9%
  % of cells in S: 7.9 ± 1.5%
  % of cells in Sub-G1: 4.1 ± 1.1%
[2]; 10 μM prodrug, without α-NF
  % of cells in >4N: 6.3 ± 1.9%
  % of cells in G0/G1: 38.7 ± 2.1%
  % of cells in G2/M: 47.3 ± 0.5%
  % of cells in S: 8.0 ± 1.4 %
  % of cells in Sub-G1: 4.6 ± 0.8%
[2]; [9]
  % of cells in >4N: 3.4 ± 0.6%
  % of cells in G0/G1: 43.3 ± 0.4%
  % of cells in G2/M: 41.8 ± 1.1%
  % of cells in S: 5.6 ± 0.7%
  % of cells in Sub-G1: 4.3 ± 0.9%
[2]; 100 μM prodrug, without α-NF
  % of cells in >4N: 3.7 ± 0.9%
  % of cells in G0/G1: 43.9 ± 1.2 %
  % of cells in G2/M: 40.6 ± 1.3%
  % of cells in S: 6.6 ± 1.1 %
  % of cells in Sub-G1: 5.3 ± 1.5%
[2]; with 10 μM α-NF
  cell cycle effects in CYP1B1-inhibited KLE cells: absent
[2]; without α-NF
  cell cycle effect in KLE cells compared to untreated cells: concentration-dependent G0/G1 cell cycle arrest
[3]
  pro-apoptotic effect (early apoptotic cell population relative to untreated cells): significant increase in the early apoptotic cell population
  concentration dependence of pro-apoptotic effect: concentration-dependent pro-apoptotic effects
[7]
  average maximal plasma concentration: 0.43 µM

## O=c1cc(-c2ccccc2)oc2c1ccc1ccccc12 [α-NF, α-naphthoflavone]
[1]; α-NF up to 15 μM
  cytotoxic effect on KLE cells: did not show any cytotoxic effect
[8]
  inhibition at 24 h, 1 μM: 81%
